SIRT5 inh – blocks human SIRT5 desuccinylation of peptide | Q9NXA8 | Purified SirT5, succinyl-peptide AMC, trypsin-coupled fluorescence | inhibition, % at 15 µM | actives 1.1% (n = 330,000) | AID 652115; in the data active = inhibition above about 15%; inconclusive = no clear call, values can overlap the other calls
Target sequence (Q9NXA8 whole entry, looked up): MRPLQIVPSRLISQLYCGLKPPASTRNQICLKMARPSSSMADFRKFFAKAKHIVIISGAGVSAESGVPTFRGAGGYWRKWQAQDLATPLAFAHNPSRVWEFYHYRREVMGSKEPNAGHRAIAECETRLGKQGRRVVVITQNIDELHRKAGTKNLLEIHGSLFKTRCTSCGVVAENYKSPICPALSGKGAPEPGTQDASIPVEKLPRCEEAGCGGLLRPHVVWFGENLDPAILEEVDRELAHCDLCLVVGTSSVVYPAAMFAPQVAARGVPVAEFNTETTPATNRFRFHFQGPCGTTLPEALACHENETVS
S100A4 MyoIIA – inhibitors of human S100A4 binding to myosin IIA peptide. P26447. S100A4/TAMRA-MyoIIA peptide fluorescence polarization. inhibition, % at 10.7 µM. actives 0.14% (n = 360,000);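 active = mean inhibition of at least 70% across replicates, with every replicate also reaching that level; inconclusive = mean inhibition reaches 70% but some replicates fall short; inactive = mean inhibition below 70%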
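Test system: S100A4 monomer protein. Medium: HEPES buffer with Ca2+, pH 7.2. Reagent: fluorescent myosin IIA peptide, 5 nM. Compound dosing: single-point compound testing. Timing: 5 min between mix addition and reading. Benchmarks: DMSO neutral and TFP positive wells.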
AF4-AF9 inh – blocks AF4 peptide binding to human AF9. inhibition, % at 10 µM. actives 0.47% (n = 350,000). AlphaScreen, biotin-AF4 peptide binding to FLAG-AF9. P42568;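 active = every replicate reaching a set inhibition limit, whatever the replicate mean, cut at about 25% in these data; inconclusive = mean inhibition reaches that limit but some replicates miss it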;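 also: 0% = plate neutral control median and 100% = total signal loss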
CaV13 FRET inh – Primary screen for inhibitors of IQ motif and Ca2+-dependent inactivation inhibitor domain binding in CACNA1D, Förster resonance energy transfer in living cells, …; inhibition, % at 12.3 µM; AID 743397; HEK cells, CFP/YFP FRET ICDI-IQ, plate reader, 10 min; percent FRET-ratio fall versus neutral wells; actives 0.098% (n = 340,000);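 active = mean replicate inhibition of at least 30% and at least 1% of replicates passing that level; inconclusive = only one of the two criteria is met; inactive = neither criterion is met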;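 also: 0% = median of the neutral control wells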
DENV2 CPE rescue – DENV2-induced cell death inhibition; actives 1.7% (n = 350,000); DENV2-infected cells, cytopathic effect rescue, plate reader; CPE inhibition, % at 9.99 µM; in the data active = CPE inhibition above about 20%, passing the limit was not always enough; inconclusive = no clear call, values can overlap the other calls; tested in BHK-21 cells;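 also: 0% = median of neutral control wells and 100% = median of positive control wells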
Alpha interfer – counter-screen: AlphaScreen signal interference; AID 720494; AC50, µM (highest dose often 12 µM), for inactives: at the top dose activity change, negative = inhibition; signal luminescence; actives 45% (n = 530); shares compounds with AF4-AF9 inh; cut-off not given, nearly all actives have AC50 up to about 14 µM
* marks the source's active call; other numbers are inactive results; ? = inconclusive; · = not tested or not shown; ! = not active in a repeat. An excerpt weighted towards active compounds, which were near 2.7% of everything screened.

SMILES	SIRT5 inh	S100A4 MyoIIA	AF4-AF9 inh	CaV13 FRET inh	DENV2 CPE rescue	Alpha interfer
CCC1CN2CCc3cc(OC)c(OC)cc3C2CC1CC1NCCc2c1[nH]c1ccc(O)cc21 (centres undefined)	·	-7	?	-7	?	-26%
NCCc1c(Cc2ccccc2)[nH]c2ccccc12	-1	1	4	-5	-4	·
COc1ccc2c(c1OC)CN1CCc3cc4c(cc3C1C2)OCO4 (centres undefined)	-1	3	0	-19	-4	·
COC(=O)[C@H]1[C@H](CO)[C@H]2Cn3c(ccc(-c4ccccc4F)c3=O)[C@@H]1N2Cc1ccncc1	2	25	-1	·	4	·
CCN(CCCl)c1cc(CN(C)C)cc(NC(=O)c2ccc(C(=O)Nc3cc(CN(C)C)cc(N(CC)CCCl)c3)cc2)c1	-6	-3	70*	-2	7	2.5µM*
CSCCC(c1nnnn1C1CCCCC1)N1CCC(n2c(=O)[nH]c3ccccc32)CC1 (centres undefined)	4	0	34*	-5	-8	-18%
CC=Cc1ccc2n(c1=O)C[C@H]1[C@H](CO)[C@@H](C(=O)OC)[C@@H]2N1CC1CCOCC1 (mixture of isomers)	1	-5	0	·	-6	·
O=C(O)[C@@H]1[C@@H](CO)[C@@H]2Cn3c(ccc(-c4ccccc4)c3=O)[C@H]1N2C(=O)C1CCCCC1	-39	3	1	·	0	·
Cc1ccccc1-c1ccc([C@H]2[C@@H](CO)N3CCCCN(C(=O)Cc4ccccn4)C[C@@H]23)cc1	2	15	-6	·	8	·
Cc1[nH]c2ccc(OCc3ccccc3)cc2c1CCN	-4	-6	41*	-5	-1	-20%
Cc1c(P(=S)(c2ccccc2)c2ccccc2)[n+]2ccccc2n1C	12	1	66*!	-9	73*!	-14%
COC(=O)[C@H]1[C@H](CO)[C@H]2Cn3c(ccc(-c4ccccc4)c3=O)[C@@H]1N2S(=O)(=O)c1ccccc1C	-14	0	1	·	1	·
CN1CCN(c2ccc(N)cc2Cl)CC1	1	-1	88*	-1	-1	5.4µM*
O=c1[nH]c2ccccc2n1C1CCN(C(c2nnnn2C2CCCCC2)C2CC2)CC1 (centres undefined)	-2	6	36*	-3	4	-11%
O=c1[nH]c2ccccc2n1C1CCN(C(c2nnnn2C2CCCC2)C2CC2)CC1 (centres undefined)	2	2	6	-5	3	·

Screening data as filed in PubChem.
